# Test results taken from article PMC7614192 (Biomedicine & pharmacotherapy = Biomedecine & …, 2022).
# How the values were obtained:
# [1] = tested on: primary human lymphocytes; conditions: primary human lymphocytes in vitro; cited from earlier work
# [2] = tested on: mouse model of multiple sclerosis; conditions: oral application; cited from earlier work
# [3] = tested on: activated human primary T cells (PBMC); test: Cell division tracking using CFSE; type: cell-based; conditions: cyclotides, anti-CD3/anti-CD28 stimulated human PBMC, 72 h, n = 3
# Summary of the method: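 PBMC at 5 × 10^6 cells/mL in PBS were labelled with CFSE (5 mM stock diluted 1/1000) for 10 min at 37 °C, and labelling was stopped by washing in complete medium. Cells (2 × 10^5) were activated with anti-CD3/anti-CD28 (100 ng/mL each) and cultured 72 h with test compound or CsA 4.16 μM. Proliferating cells were read by flow cytometry and normalised to the stimulated control. Mean ± SD, n = 3.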
# [4] = tested on: activated human PBMC / T lymphocytes; test: Apoptosis and necrosis by annexin V and propidium iodide staining; type: cell-based; conditions: cyclotides, annexin V-FITC/PI, n = 3
# Summary of the method: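 Donor PBMC (2 × 10^5) in RPMI 1640 with 10% heat-inactivated FBS and 2 mM L-glutamine at 37 °C, 5% CO2. Activated with anti-CD3 (HIT3) and anti-CD28 (28.6), 100 ng/mL each, then exposed to test compound. Annexin V-FITC/PI double staining by flow cytometry, normalised to the stimulated control. Camptothecin was the apoptosis control and Triton X-100 (0.5%) the necrosis control. Mean ± SD, n = 3, ANOVA/Dunnett.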
# [5] = tested on: activated human PBMC / T lymphocytes; test: Cell cycle progression by DNA content; type: cell-based; conditions: cyclotides, 72 h, PI staining, n = 3
# Summary of the method: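 PBMC were activated with anti-CD3/anti-CD28 (100 ng/mL each) and incubated 72 h with test compound or CsA. Cells were washed, fixed and permeabilised in 70% ice-cold ethanol, then stained with PI plus RNase. Flow cytometry gave the share of living lymphocytes in each cell-cycle phase, reported as mean of three independent experiments.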
# [6] = tested on: CD107a on CD8+ T cells; test: CD8+ T cell degranulation; type: cell-based, human; conditions: cyclotides; activated PBMC 24 h, PMA/ionomycin 4 h, MFI of CD107a, n = 3
# Summary of the method: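 Anti-CD3/anti-CD28 (100 ng/mL each) activated PBMC (2 × 10^5) were treated with test compound, CsA (4.16 μM) or camptothecin (300 μM) for 24 h. They were then restimulated with PMA (50 ng/mL) and ionomycin (500 ng/mL) for 4 h. Staining used CD107a-PE with GolgiStop, read by flow cytometry. CD107a MFI is expressed relative to the stimulated control. n = 3.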
# [7] = tested on: CD25 on T lymphocytes; test: CD25 activation marker detection; type: cell-based, human; conditions: cyclotides; activated PBMC, 24 h, n = 3
# Summary of the method: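 PBMC (2 × 10^5) were stimulated with anti-CD3/anti-CD28 mAbs (100 ng/mL each) and exposed to test compound for 24 h. Controls were CsA 4.16 μM and camptothecin 300 μM. Stained with anti-CD25-PE plus anti-CD4-APC and read by flow cytometry. Result is the percentage of CD4+ and CD4− T cells expressing CD25, relative to the untreated stimulated control. n = 3, ANOVA/Dunnett.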
Substance,effect on T cell proliferation [1],clinical scores [2],concentration with significant reduction in T cell proliferation [3] [µM],concentration with significant increase in the number of apoptotic cells [4] [µM],concentration with significant reduction in the number of cells in the G2-phase [5] [µM],concentration with significant rise in degranulation levels (CD107a) [6] [µM],concentration with significant reduction of CD25 expression [7] [µM],concentration with significant reduction in CD107a levels [6] [µM],concentration with significant induction of necrosis [4] [µM]
"T20K (GLPVCGETCVGGTCNTPGCKCSWPVCTRN; not fully specified; Kalata-B1 cyclic backbone; UniProt P56254 89-117, looked up, variant T20K)",inhibition of T cell proliferation,significant delay and reductions in clinical scores,–,–,–,–,–,–,–
c-CGESCVFIPCFSSVIGCSCKNKVCYRNGVIP (bicyclic or more) [caripe 12],–,–,30,30,30,3,–,–,–
c-CGESCVFIPCFSTVIGCSCKNKVCYRNGVIP (bicyclic or more) [caripe 10],–,–,10,10,10,–,10,10,–
c-CGESCVFIPCFTSVFGCSCKDKVCYRNGIP (bicyclic or more) [caripe 13],–,–,30,–,–,–,–,–,30
c-CGESCVFIPCISTVIGCSCKKKVCYRNGVIP (bicyclic or more) [caripe 11],–,–,30,10,30,3,–,–,–
c-CGESCVFIPCITAAIGCSCKKKVCYRNGVIP (bicyclic or more) [caripe 8],–,–,10,–,30,3,10,10,10
cyclo-CGESCVFIPCTVTALLGCSCKNKVCYRNGIP (bicyclic or more) [caripe 7],–,–,10,–,10,–,10,10,3
